Experimental data taken from ChEMBL document CHEMBL4261606, “Inhibition of LDL oxidation and inflammasome assembly by nitroaliphatic derivatives. Potential use as anti-inflammatory and anti-atherogenic agents” (Eur J Med Chem, 2018).
Active and inactive are the calls of the source. The calls are words filed in the database; no cut-off is given here.

Experiments:
[1] = Antioxidant activity assessed as trolox equivalent of AAPH-induced peroxyl radical scavenging activity at 1.3 to 13 uM up to 140 mins by ORAC-FL assay; format: functional
Procedure, shortened: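 ORAC: fluorescein (7.5 nM) decay (ex 485/em 512 nm) followed 140 min at 37 °C. Peroxyl radicals came from 30 mM AAPH in 75 mM phosphate pH 7.4 with 100 µM DTPA, compounds at 1.3-13 µM. Curves normalised to initial fluorescence, and net AUC versus concentration compared with Trolox standard (1.5-24 µM). Three independent determinations, mean ± SD.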

Plasma [2] = assay: Inhibition of AAPH-induced oxidation of human plasma derived LDL assessed as time of delay for initiation of propagation phase by measuring rate of oxygen consumption at 20 uM added before AAPH addition by high-resolution oxygen electrode
Mus musculus [3] = organism: Mus musculus; assay: Antiinflammatory activity in mouse […] cells assessed as reduction in INF-gamma/LPS-induced IL-1beta expression at 5 uM preincubated for 1 hr followed by INF-gamma/LPS addition for 4 hrs by Western blot analysis; format: functional, cell-based
Procedure, shortened: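 Confluent J774 monolayers preincubated 1 h with compound at 5 µM, then stimulated 4 h at 37 °C, 5% CO₂ with IFN-γ 400 U/mL plus Salmonella enterica LPS 8 µg/mL. Whole-cell lysates resolved by 15% SDS-PAGE and immunoblotted with rabbit anti-IL-1β and Alexa Fluor 680 secondary. Bands quantified by densitometry, with loading checked on paired colloidal-blue gels. Three independent experiments, one-way ANOVA.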

Plasma [4] = assay: Inhibition of AAPH-induced oxidation of human plasma derived LDL assessed as reversal of rate of oxygen consumption at 20 uM added after beginning of propagation phase by high-resolution oxygen electrode
[5] = Cytotoxicity in mouse […] cells assessed as change in cell survival at 0.3 to 5 uM after 2 to 24 hrs by MTT assay; format: cell-based
Procedure, shortened: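 Confluent J774 cells exposed to compounds in DMEM at 37 °C, 5% CO₂ for 2 h and for 24 h. MTT (0.1 mg/mL in DPBS) then added for 3 h at 37 °C. Formazan dissolved in DMSO/glycine buffer pH 10.5 and absorbance read at 560 nm, with vehicle as reference.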

Mus musculus [6] = organism: Mus musculus; assay: Antiatherogenic activity in mouse […] cells assessed as foam cell formation by measuring ox-LDL internalization at 2.5 to 5 uM preincubated for 1 hr followed by ox-LDL Dil addition for 4 hrs by Hoechst 3342-staining based fluorescence assay; format: functional
Procedure, shortened: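 J774 murine macrophages in DMEM with 10% FBS at 80% confluence (~2×10⁵ cells/well) preincubated 1 h with compound (0.3-5 µM range in plate-reader format). DiI-labelled Cu²⁺-oxidised LDL (10 µg/mL) then added for 4 h at 37 °C, 5% CO₂. Cells washed, nuclei stained with Hoechst 3342 (10 µg/mL, 10 min). Read-out is DiI (549/565 nm) to Hoechst (352/461 nm) fluorescence ratio.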

Row | Compound | Activity [1] [equiv] | also measured
1 | CC(=O)Nc1ccc(/C=C\[N+](=O)[O-])cc1 | 0.63 | 
2 | C/C(=C/c1ccccc1)[N+](=O)[O-] | 0.37 | 
3 | O=[N+]([O-])/C=C\c1ccc(Br)cc1 | 0.44 | 
4 | O=[N+]([O-])/C=C\c1cccs1 | 0.43 | 
5 | CC(Cc1ccc(N(C)C)cc1)[N+](=O)[O-] (stereo unspecified) | 10 | Time (Plasma [2]): 30 min; Activity (Mus musculus [3]): Active; inhibition (Plasma [4]): Active
6 | O=[N+]([O-])/C=C\c1ccc2c(c1)OCO2 | 0.72 | 
7 | O=[N+]([O-])/C=C\c1ccccc1 | 0.29 | 
8 | CSc1ccc(/C=C\[N+](=O)[O-])cc1 | 3.5 | 
9 | COc1ccc(/C=C\[N+](=O)[O-])cc1 | 0.46 | 
10 | C/C(=C/c1ccc2c(c1)OCO2)[N+](=O)[O-] | 1.6 | 
11 | C/C(=C/c1ccc(N(C)C)cc1)[N+](=O)[O-] | 5.4 | Time (Plasma [2]): 20 min; Activity [5]: Non-Toxic; Activity (Mus musculus [3]): Active; inhibition (Plasma [4]): inactive; Activity (Mus musculus [6]): inactive
12 | CN(C)c1ccc(/C=C\[N+](=O)[O-])cc1 | 4.2 | Time (Plasma [2]): 20 min; Activity [5]: Non-Toxic; Activity (Mus musculus [3]): Active; inhibition (Plasma [4]): inactive; Activity (Mus musculus [6]): inactive
13 | C/C(=C/c1ccc(Br)cc1)[N+](=O)[O-] | 0.45 | 
14 | COc1ccc(/C=C(/C)[N+](=O)[O-])cc1 | 0.46 | 
15 | C/C(=C/c1cccs1)[N+](=O)[O-] | 0.54 | 
16 | CSc1ccc(CC[N+](=O)[O-])cc1 | 2.8 | 
17 | O=[N+]([O-])/C=C\c1ccc(Cl)cc1 | 0.44 | 
18 | C/C(=C/c1ccc(Cl)cc1)[N+](=O)[O-] | 0.39 | 
19 | CN(C)c1ccc(CC[N+](=O)[O-])cc1 | 13 | Time (Plasma [2]): >40 min; Activity (Mus musculus [3]): Active; inhibition (Plasma [4]): Active
20 | CC(=O)Nc1ccc(CC[N+](=O)[O-])cc1 | 0.26 | 
